From BindingDB's records for doi:10.1021/jm950541c (Georgia Institute of Technology, 1996) come the findings set out here.

This assay has as its target T1, Calpain-2 catalytic subunit (Homo sapiens, UniProt P17655).
T1 sequence (P17655 whole entry): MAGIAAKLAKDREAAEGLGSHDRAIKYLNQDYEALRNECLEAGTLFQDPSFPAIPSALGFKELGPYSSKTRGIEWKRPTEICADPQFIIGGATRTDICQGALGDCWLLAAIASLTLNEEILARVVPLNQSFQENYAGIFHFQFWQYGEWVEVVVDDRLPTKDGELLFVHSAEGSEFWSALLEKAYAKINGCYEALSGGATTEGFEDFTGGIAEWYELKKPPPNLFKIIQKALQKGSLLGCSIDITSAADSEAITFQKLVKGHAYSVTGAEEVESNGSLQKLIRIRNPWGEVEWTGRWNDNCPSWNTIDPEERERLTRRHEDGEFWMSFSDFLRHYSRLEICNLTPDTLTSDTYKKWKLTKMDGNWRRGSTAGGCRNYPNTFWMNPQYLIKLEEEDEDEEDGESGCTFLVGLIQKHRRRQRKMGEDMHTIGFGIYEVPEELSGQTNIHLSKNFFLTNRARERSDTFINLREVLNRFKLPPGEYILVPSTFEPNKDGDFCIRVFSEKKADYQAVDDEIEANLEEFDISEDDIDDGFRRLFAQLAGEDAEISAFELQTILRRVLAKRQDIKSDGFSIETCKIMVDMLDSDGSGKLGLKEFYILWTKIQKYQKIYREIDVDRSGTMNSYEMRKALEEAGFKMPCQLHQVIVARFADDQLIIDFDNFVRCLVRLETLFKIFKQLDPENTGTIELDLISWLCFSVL
Description: Compound was evaluated for the inhibition of Cysteine protease Calpain 2. Put shortly:
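Calpain assay in 25 mM Tris, pH 8.0, with 10 mM CaCl₂ and 5% DMSO. Suc-Leu-AMC hydrolysis was read as initial velocity (t = 30-60 s) after a 30 s delay, at room temperature. Five or more inhibitor concentrations (not above 2 × K_obs) were used at two fixed substrate levels. Ki came from Dixon plots (1/v vs I) averaged over triplicates.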
`CC(C)CC(NC(=O)C(c1ccccc1)c1ccccc1)C(=O)NC(Cc1ccccc1)C(=O)C(=O)NCC(O)c1ccccc1` (stereo not drawn) [2-Diphenylacetylamino-4-methyl-pentanoic acid [1-benzyl-2-(2-hydroxy-2-phenyl-ethylcarbamoyl)-2-oxo-ethyl]-amide]: the inhibition constant Ki (as a rule, a dissociation constant, usually derived from enzyme kinetics or from competition with a known ligand) was 730 nM. In other words, the sub-micromolar range. Next, `CC(C)CC(NC(=O)C(c1ccccc1)c1ccccc1)C(=O)NC(Cc1ccccc1)C(=O)C(=O)NCCCN1CCOCC1` (stereo not drawn) [2-Diphenylacetylamino-4-methyl-pentanoic acid [1-benzyl-2-(3-morpholin-4-yl-propylcarbamoyl)-2-oxo-ethyl]-amide]: 74 nM; `CC(C)CC(NC(=O)C(c1ccccc1)c1ccccc1)C(=O)NC(Cc1ccccc1)C(=O)C(=O)NCc1ccccn1` (stereo not drawn) [2-Diphenylacetylamino-4-methyl-pentanoic acid {1-benzyl-2-oxo-2-[(pyridin-2-ylmethyl)-carbamoyl]-ethyl}-amide]: 360 nM; `CCC(NC(=O)C(CC(C)C)NC(=O)C(c1ccccc1)c1ccccc1)C(=O)C(=O)NCCCN1CCOCC1` (stereo not drawn) [3-(2-Diphenylacetylamino-4-methyl-pentanoylamino)-2-oxo-pentanoic acid (3-morpholin-4-yl-propyl)-amide]: 110 nM.

For the compound `CCC(NC(=O)C(CC(C)C)NC(=O)C(c1ccccc1)c1ccccc1)C(=O)C(=O)NCc1ccccn1` (stereo not drawn) [3-(2-Diphenylacetylamino-4-methyl-pentanoylamino)-2-oxo-pentanoic acid (pyridin-2-ylmethyl)-amide], the affinity corresponds to a Ki of 90 nM.

In turn, `CCNC(=O)C(=O)C(CC)NC(=O)C(CC(C)C)NC(=O)C(c1ccccc1)c1ccccc1` (stereo not drawn) [3-(2-Diphenylacetylamino-4-methyl-pentanoylamino)-2-oxo-pentanoic acid ethylamide] came in with a Ki of 1200 nM. Next, `CCNC(=O)C(=O)C(CC)NC(=O)C(CC(C)C)NC(=O)Cc1cccc2ccccc12` (stereo not drawn) [3-[4-Methyl-2-(2-naphthalen-1-yl-acetylamino)-pentanoylamino]-2-oxo-pentanoic acid ethylamide]: 250 nM. In turn, `CCNC(=O)C(=O)C(CC)NC(=O)C(CC(C)C)NC(=O)CCc1ccccc1` (stereo not drawn) [3-[4-Methyl-2-(3-phenyl-propionylamino)-pentanoylamino]-2-oxo-pentanoic acid ethylamide] displayed a Ki of 130 nM. `CC(C)CC(NC(=O)OCc1ccccc1)C(=O)NC(Cc1ccccc1)C(=O)C(=O)NCC(O)c1ccc(OCc2ccccc2)c(OCc2ccccc2)c1` (stereo not drawn) [(1-{1-Benzyl-2-[2-(3,4-bis-benzyloxy-phenyl)-2-hydroxy-ethylcarbamoyl]-2-oxo-ethylcarbamoyl}-3-methyl-butyl)-carbamic acid benzyl ester] yielded a Ki of 670 nM. Against the preceding compound, the Ki is about 5.2-fold higher. Next, `CC(C)CC(NC(=O)OCc1ccccc1)C(=O)NC(Cc1ccccc1)C(=O)C(=O)NCC(O)c1ccc(OCc2ccccc2)cc1` (stereo not drawn) [(1-{1-Benzyl-2-[2-(4-benzyloxy-phenyl)-2-hydroxy-ethylcarbamoyl]-2-oxo-ethylcarbamoyl}-3-methyl-butyl)-carbamic acid benzyl ester]: 240 nM; `CC(C)CC(NC(=O)OCc1ccccc1)C(=O)NC(Cc1ccccc1)C(=O)C(=O)NCC(O)c1cccc(Oc2ccccc2)c1` (stereo not drawn) [(1-{1-Benzyl-2-[2-hydroxy-2-(3-phenoxy-phenyl)-ethylcarbamoyl]-2-oxo-ethylcarbamoyl}-3-methyl-butyl)-carbamic acid benzyl ester]: 340 nM. In turn, `CC(C)CC(NC(=O)OCc1ccccc1)C(=O)NC(Cc1ccccc1)C(=O)C(=O)NCC(O)c1cccc(C(F)(F)F)c1` (stereo not drawn) [(1-{1-Benzyl-2-[2-hydroxy-2-(3-trifluoromethyl-phenyl)-ethylcarbamoyl]-2-oxo-ethylcarbamoyl}-3-methyl-butyl)-carbamic acid benzyl ester] yielded a Ki of 290 nM. Next, `CC(C)CC(NC(=O)OCc1ccccc1)C(=O)NC(Cc1ccccc1)C(=O)C(=O)NCC(O)c1ccc(Oc2ccccc2)cc1` (stereo not drawn) [(1-{1-Benzyl-2-[2-hydroxy-2-(4-phenoxy-phenyl)-ethylcarbamoyl]-2-oxo-ethylcarbamoyl}-3-methyl-butyl)-carbamic acid benzyl ester]: 170 nM.
